According to PMC7094870 (ACS chemical biology, 2020):

Tests used:
[1] = system: CrpE P450; assay: CrpE in vitro epoxidation conversion assay; format: biochemical, Nostoc sp. ATCC 53789
[2] = system: CrpTE (cryptophycin thioesterase); assay: Analytical substrate conversion assay of CrpTE; format: biochemical
Summary of the method: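 Analytical-scale reactions of CrpTE with NAc-activated seco substrates carrying varied unit A aryl or heterocyclic groups (including methyl pyrazoles), with the benzyl substrate run as a control. Chromatographic peaks were assigned to unreacted starting material, hydrolysis product and cyclized macrolactone. Where starting material and hydrolysis peaks co-eluted, values were estimated from extrapolated peaks.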

[3] = system: CrpE P450 (histidine tagged); assay: CrpE P450 substrate binding titration; design: species or system Nostoc sp. ATCC 53789; conditions: type I (substrate-like) or type II (inhibitor-like) shift
[4] = target: (UniProt A4D937); assay: CrpE P450 substrate binding titration; design: species or system Nostoc sp. ATCC 53789
Sequence of (UniProt A4D937) (A4D937 1-450): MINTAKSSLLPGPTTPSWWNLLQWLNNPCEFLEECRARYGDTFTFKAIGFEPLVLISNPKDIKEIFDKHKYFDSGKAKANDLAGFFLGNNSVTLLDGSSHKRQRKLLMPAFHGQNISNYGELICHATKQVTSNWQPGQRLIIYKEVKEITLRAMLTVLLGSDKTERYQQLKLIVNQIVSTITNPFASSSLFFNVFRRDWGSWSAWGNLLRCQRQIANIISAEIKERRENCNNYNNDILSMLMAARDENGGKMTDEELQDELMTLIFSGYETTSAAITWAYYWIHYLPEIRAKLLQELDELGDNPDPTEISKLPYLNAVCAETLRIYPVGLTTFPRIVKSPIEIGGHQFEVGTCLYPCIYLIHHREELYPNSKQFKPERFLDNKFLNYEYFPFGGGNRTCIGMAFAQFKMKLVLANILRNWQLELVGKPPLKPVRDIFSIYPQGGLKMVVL

Structure (SMILES): COc1ccc(C[C@H]2NC(=O)/C=C/C[C@@H]([C@H](C)/C=C/c3ccccc3)OC(=O)[C@H](CC(C)C)OC(=O)[C@H](C)CNC2=O)cc1Cl [16a, cryptophycin 3]
- conversion (CrpE epoxidation) ([1]; RhFRED redox system): no conversion
- percent conversion (CrpE epoxidation) ([1]; spinach ferredoxin and ferredoxin reductase redox system): 38%
- total turnover number (TTN) ([2]; TTN = moles of product / moles of TE): 110
- percent conversion (CrpTE cyclization) ([2]; analytical scale, wild type CrpTE, NAc-activated seco substrate): 73%
- spectral shift on binding to CrpE [3]: type I shift
- Kd [4]: 530 ± 150 nM
